What was measured:
[1] = target: T1, Dihydropteridine reductase (Rattus norvegicus, UniProt P11348); test: Noncompetitive Inhibitory activity against rat striatal synaptosomal DHPR enzyme
T1 sequence (P11348 whole entry): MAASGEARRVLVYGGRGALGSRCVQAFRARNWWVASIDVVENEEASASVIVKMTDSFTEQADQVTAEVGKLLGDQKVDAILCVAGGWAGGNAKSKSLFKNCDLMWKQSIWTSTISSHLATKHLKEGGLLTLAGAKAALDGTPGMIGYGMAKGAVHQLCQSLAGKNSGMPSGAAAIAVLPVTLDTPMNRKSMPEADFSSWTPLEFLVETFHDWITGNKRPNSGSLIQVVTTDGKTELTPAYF

[2] = target: T2, Dihydropteridine reductase (Homo sapiens, UniProt P09417); test: Inhibitory activity against human liver Dihydropteridine reductase (DHPR); conditions: read-out: I50
T2 sequence (P09417 whole entry): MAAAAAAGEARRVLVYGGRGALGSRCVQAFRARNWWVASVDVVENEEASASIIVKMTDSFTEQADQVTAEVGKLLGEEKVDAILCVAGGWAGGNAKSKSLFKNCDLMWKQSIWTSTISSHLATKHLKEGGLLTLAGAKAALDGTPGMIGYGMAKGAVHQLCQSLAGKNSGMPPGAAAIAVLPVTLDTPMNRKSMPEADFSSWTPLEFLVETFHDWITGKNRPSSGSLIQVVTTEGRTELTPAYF
Method in brief: (§1)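 DHPR from human liver (6 mU, 60 ng protein) or rat striatal synaptosomes (6.5 mU, 75 μg twice-washed P₂ protein), preincubated 10 min at 25 °C with at least six inhibitor concentrations. Residual activity measured with 50 μM qDMPH₂ and 50 μM NADH by decrease in NADH absorbance at 340 nm; I₅₀ = concentration giving 50% inhibition.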

[3] = target: T1, Dihydropteridine reductase; test: Inhibitory activity against rat striatal synaptosomes Dihydropteridine reductase (DHPR); assay type: subcellular, Brain; conditions: read-out: I50; method in brief: as §1
[4] = target: T2, Dihydropteridine reductase; test: Noncompetitive Iinhibitory activity against human liver DHPR enzyme
[5] = target: T2, Dihydropteridine reductase; test: Inhibitory activity against human liver Dihydropteridine reductase using 10 uM qBH2 and 50 uM NADH assays; conditions: read-out: I50
Method in brief: (§2)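 Human liver or rat striatal synaptosomal DHPR, preincubated 10 min at 25 °C with inhibitor. Activity then assayed using natural substrate (6R)-dihydrobiopterin (qBH₂) at 10 μM with 50 μM NADH, followed as NADH absorbance decrease at 340 nm, to give 50% inhibitory concentrations.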

[6] = target: T1, Dihydropteridine reductase; test: Inhibitory activity against rat striatal synaptosomes […] using 10 uM qBH2 and 50 uM NADH assays; assay type: subcellular, Brain; conditions: read-out: I50; method in brief: as §2
[7] = target: T2, Dihydropteridine reductase; test: Inhibitory activity against human liver Dihydropteridine reductase enzyme using 10 uM qBH2 and 50 uM NADH assays; conditions: read-out: I50; method in brief: as §2

| SMILES | IC50 [2] [µM] | IC50 [3] [µM] | other results |
| --- | --- | --- | --- |
| CN1CCC(c2ccc(O)c(O)c2)CC1 | 42 | 60 | Ki [1]: 74 µM |
| C=CC[n+]1ccc(-c2ccccc2)cc1 | 9400 | 7400 |  |
| Oc1ccc(C2CCNCC2)cc1O | 44 | 38 |  |
| COc1ccc(-c2ccncc2)cc1OC | 5300 | 2000 |  |
| C1=C(c2ccccc2)CCNC1 | 12000 | 6600 |  |
| C[n+]1ccc(-c2ccc(O)c(O)c2)cc1 | 0.63 | 1.6 | Ki [1]: 1.9 µM |
| Oc1ccc(C2=CCNCC2)cc1 | 5.9 | 3.4 |  |
| COc1cc(C2CCN(C)CC2)ccc1O | 19 | 20 |  |
| COc1cc(C2=CCN(C)CC2)ccc1O | 9.3 | 5.8 |  |
| CN1CCC(c2ccccc2)CC1 | 23000 | 12000 |  |
| C[n+]1ccc(-c2ccccc2)cc1 [listing 1 of 2 here] | 10000 | 12000 |  |
| C[n+]1ccc(-c2ccccc2)cc1 [listing 2 of 2 here] | 5600 | 3400 |  |
| CN1CC=C(c2ccc(O)cc2)CC1 | 3 | 2.6 | Ki [4]: 2.8 µM |
| COc1ccc(C2=CCN(C(C)=O)CC2)cc1OC | 1100 | 2300 |  |
| Oc1ccc(-c2ccncc2)cc1O | 0.38 | 0.28 |  |
| COc1cc(C2=CCNCC2)ccc1O | 7.2 |  |  |
| CC(=O)N1CC=C(c2ccc(O)c(O)c2)CC1 | 0.28 | 0.25 |  |
| CC(=O)N1CCC(c2ccc(O)c(O)c2)CC1 | 5.2 | 3.1 |  |
| c1ccc(-c2ccncc2)cc1 | 2400 | 1900 |  |
| COc1cc(C2CCN(C(C)=O)CC2)ccc1O | 27 | 4.4 |  |
| COc1cc(C2=CCN(C(C)=O)CC2)ccc1O | 5 | 91 |  |
| CN1CC=C(c2ccc(Cl)cc2)CC1 | 2700 | 6400 |  |
| Clc1ccc(C2=CCNCC2)cc1 | 3400 | 4000 |  |
| CN1CC=C(c2ccc(O)c(O)c2)CC1 | 3.4 | 2.5 | Ki [1]: 3.3 µM; IC50 [5]: 1.4 µM; IC50 [6]: 1.2 µM |
| CN1CC=C(c2ccccc2)CC1 | 3000 | 4600 | IC50 [7]: 7200 µM; IC50 [6]: 8400 µM |
| Oc1ccc(C2=CCNCC2)cc1O | 3.6 | 1.9 |  |
